Experimental data reported in article PMC6945494 (Biomaterials, 2019).
Converted amounts (≈) assume the structure as drawn. Like-named read-outs stand apart in the source and are kept apart here.

What was measured:
[1] = system: CEM-ss CD4+ T-cells
[2] = Plasma stability, animal plasma; format: in vitro ADME, rat, mouse; conditions: rodent, dog, rabbit and monkey plasma, after 24 h at 37 °C
How it was run: (§1)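 Plasma (100 μL) was spiked with 1 μM test compound at 37 °C. It was stopped at 0, 2, 6 and 24 h with 1 mL methanol and 3 min vortexing. Heat-inactivated plasma under identical conditions separated chemical from enzymatic loss. After centrifugation at 15,000 g for 10 min, supernatant was diluted in 80% methanol with internal standard. Analysed by UPLC-MS/MS.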

[3] = system: HIV-1ADA; assay: EC50 by HIV-1 RT activity in MDM; format: cell-based; conditions: read-out: EC50 (HIV-1 RT activity)
[4] = Solubility in water and 1-octanol; format: physicochemical
How it was run: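 Excess test compound or parent nucleoside was added to water or 1-octanol to give saturated solutions. These were mixed 24 h at room temperature, then centrifuged at 14,000 × g for 10 min to remove undissolved drug. Supernatant concentration was quantified by UPLC-TUV.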

[5] = Prodrug chemical stability at acid, alkaline and neutral pH; format: physicochemical; conditions: room temperature; for prodrug degraded: after 24 h
[6] = system: MDM; assay: MTT cell viability assay in MDM; format: cell-based, human; conditions: for effect on mitochondrial reductase activity (MTT): 10–400 μM
[7] = Plasma stability, human plasma; format: in vitro ADME; conditions: 37 °C; for chemical stability in plasma: up to 24 h, 1 μM
How it was run: as §1

[8] = system: HIV-1NL4–3-eGFP; assay: microbe, parasite or virus in culture; format: cell-based; conditions: Human immunodeficiency virus 1, T-cell, 240 h, read-out: EC50 (RT activity)
[9] = Pharmacokinetics and biodistribution after a single IM injection; format: in vivo, Sprague Dawley rats; conditions: rat
[10] = system: HIV-1ADA; assay: Long-term antiretroviral efficacy in MDM; format: cell-based
How it was run: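 Human monocytes from leukapheresis, purified by elutriation and differentiated 7 days in DMEM with 10% heat-inactivated human serum and 1000 U/mL MCSF. MDM were exposed to 100 μM test compound for 8 h, washed, and kept drug-free with half-media changes every other day. On days 1–30 they were challenged with HIV-1ADA at MOI 0.1 for 16 h. RT activity in fluids on day 10; PFA-fixed cells stained for p24.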

[11] = system: MDM; assay: Cellular drug uptake and retention in MDM; format: cell-based, human

Structure (SMILES): CCCCCCCCCCCCCCCCCCCCCCOC(=O)[C@H](Cc1ccccc1)NP(=O)(OC[C@@H]1O[C@H](n2cc(F)c(N)nc2=O)CS1)Oc1ccccc1 (stereo partly drawn) [M2FTC]
- concentration not affecting cell viability (LiveDead staining) [1]: ≤ 200 µM
- degradation in plasma (in words) [2]: high
- EC50 ([3]; HIV-1ADA in MDM, MOI 0.1, 10 days): 0.11 nM
- fold improvement in octanol solubility compared to FTC ([4]; 1-octanol): 90 fold
- octanol solubility ([4]; 1-octanol, saturated solution mixed 24 h): 87.56 ± 0.236 mg/mL
- fold decrease in aqueous solubility compared to FTC ([4]; water): 4000 fold
- aqueous solubility ([4]; water, saturated solution mixed 24 h): 0.0366 ± 0.0093 mg/mL (≈ 0.0426 mM)
- prodrug degraded ([5]; acidic pH (0.1 M HCl)): 10%
- prodrug degraded ([5]; alkaline pH (0.1 M NaOH)): 10%
- chemical stability at neutral pH ([5]; neutral pH (water)): stable over 7 days
- effect on mitochondrial reductase activity (MTT) [6]: No effects
- non-cytotoxic concentration (MTT) ([6]; 24 h treatment): ≤ 100 µM
- effect on cell viability (MTT) ([6]; above 100 μM): slight reduction in cell viability
- chemical stability in plasma ([7]; heat inactivated human plasma): over 90%
- plasma stability (in words) ([7]; normal and heat inactivated human plasma, over 24 h): remained stable
- chemical stability in plasma ([7]; normal human plasma): over 90%

Structure (SMILES): Nc1nc(=O)n([C@@H]2CS[C@H](CO)O2)cc1F [FTC, emtricitabine]
- EC50 [8]: 25.7 nM
- concentration at 7 days ([9]; male, Sprague Dawley, whole blood, intramuscular, 45 mg/kg FTC-equivalent): < 2 ng/mL
- drug concentrations in blood and tissues over time (in words) ([9]; single IM 45 mg/kg): declined to undetectable levels within a day
- FTC-TP levels in lymph node and spleen cells ([9]; single IM 45 mg/kg FTC equivalents, day 28 / one month): undetectable levels
- drug levels in tissues (in words) ([9]; single IM 45 mg/kg, lymph nodes, spleen, liver): rapidly fell below the limit of quantitation
- inhibition at 100 µM ([10]; Human immunodeficiency virus 1, 8 h, read-out: protection (viral inhibition)): 40%
- viral inhibition ([10]; MDM, single 8 h treatment 100 μM, challenge at time points later than day one): no viral inhibition
- concentration not affecting cell viability (LiveDead staining) ([1]; human): ≤ 200 µM
- EC50 ([3]; Human immunodeficiency virus 1, 240 h): 0.5 nM
- intracellular drug concentration (uptake) ([11]; 100 μM, over 8 h): < 0.1 nmoles/10^6 cells
- intracellular drug (retention) ([11]; at 8 h): undetectable
- solubility at 24 h ([4]; 1-octanol): 0.97 ± 0.027 mg/mL (≈ 3.92 mM)
- solubility at 24 h ([4]; water): 143 ± 11.2 mg/mL (≈ 578 mM)
- effect on mitochondrial reductase activity (MTT) [6]: No effects
